The source of these data is ChEMBL document CHEMBL3758117, “Discovery of indeno[1,2-b]quinoxaline derivatives as potential anticancer agents” (Eur J Med Chem, 2016).

Activity calls are given as the source filed them. The rule behind the calls is not given here.

Assay [1] concerns Huh-7. The assay is described as follows: Induction of apoptosis in human HuH7 cells assessed as downregulation of PARP expression at 1 to 10 uM after 24 hrs by Western blot analysis. The assay is classed as functional, cell-based. In outline:
(§1)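 Huh-7 cells were treated with DMSO or compound at 1, 5 and 10 μM for 24 h. Cells were lysed in NP-40 buffer with protease and phosphatase inhibitors, and protein was measured by Bradford. Lysate protein was resolved by SDS-PAGE and transferred to PVDF. Membranes were blocked in 5% milk, probed with primary antibodies for 2 h and secondary antibodies for 30 min, and detected by ECL, with β-actin as loading control.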
Background: In western blotting, separated proteins are transferred to a membrane and probed.

In assay [2] the target is RAC-alpha serine/threonine-protein kinase (Homo sapiens) (UniProt P31749). The assay is described as follows: Inhibition of AKT1 phosphorylation in human HuH7 cells at 1 to 10 uM after 24 hrs by immunoblot analysis. The assay is classed as cell-based. The note with it: Huh-7. The method in brief: as §1
Chain of RAC-alpha serine/threonine-protein kinase (Homo sapiens) (P31749 whole entry): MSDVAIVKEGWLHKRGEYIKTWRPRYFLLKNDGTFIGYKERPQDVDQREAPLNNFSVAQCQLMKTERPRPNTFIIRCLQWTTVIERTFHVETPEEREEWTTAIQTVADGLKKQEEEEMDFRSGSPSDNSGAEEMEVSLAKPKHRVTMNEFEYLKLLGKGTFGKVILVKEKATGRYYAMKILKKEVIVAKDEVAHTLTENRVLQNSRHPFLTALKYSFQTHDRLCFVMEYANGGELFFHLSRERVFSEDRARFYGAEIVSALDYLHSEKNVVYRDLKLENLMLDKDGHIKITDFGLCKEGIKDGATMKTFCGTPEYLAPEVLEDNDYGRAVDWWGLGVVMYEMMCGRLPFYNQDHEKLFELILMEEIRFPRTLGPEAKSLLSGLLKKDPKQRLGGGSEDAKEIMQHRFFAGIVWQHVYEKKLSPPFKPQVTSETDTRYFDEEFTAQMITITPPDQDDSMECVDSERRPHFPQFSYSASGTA
The target of assay [3] is RAC-beta serine/threonine-protein kinase (Homo sapiens) (UniProt P31751). The assay is described as follows: Inhibition of AKT2 phosphorylation in human HuH7 cells at 1 to 10 uM after 24 hrs by immunoblot analysis. It is filed as cell-based. The note with it: Huh-7. In outline:
as §1

The test system of assay [4] is Huh-7. The assay can be described thus: Antitumor activity against human HuH7 cells xenografted in zebrafish assessed as reduction in tumor size after 24 to 48 hrs post injection by fluorescence microscopy. The assay is classed as functional, cell-based. In outline:
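About 100 Huh-7 cells were implanted into the yolk sac of anesthetized 48 hpf zebrafish embryos. Embryos were then kept in water containing compound at 0.1 to 2.0 μg/ml for 24 and 48 h post-injection. Embryos were imaged by fluorescence microscopy, with red fluorescence intensity taken as proportional to xenograft tumor size.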
For orientation: A xenograft is tissue or cells of one species grown in another, often human tumour cells in immunodeficient mice.

Assay [5] deals with MDA-MB-231. The assay is described as follows: Antiproliferative activity against human MDA-MB-231 cells after 72 hrs by XTT assay. The assay is classed as functional, cell-based. To be noted: MDA-MB-231, 72 h. In outline: (§2)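 Cells kept as monolayers in DMEM with 10% FBS, penicillin, streptomycin and amphotericin at 37°C, 5% CO2. Seeded at 5 x 10³ cells/well and exposed to compound for 72 h in medium with 10% FBS. XTT plus electron-coupling reagent added, 4 h at 37°C, absorbance read at 492 nm. Percent of control growth uses mean absorbance (n = 3). The 50% value is taken from the linear portion of the curve.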
Background: Formazan colour is commonly taken as a measure of viable cells.

Assay [6] can be described thus: Antiproliferative activity against human PC3 cells after 72 hrs by XTT assay. It is filed as functional, cell-based. The note with it: PC-3, 72 h. The method in brief: as §2
Assay [7] can be described thus: Antiproliferative activity against human HuH7 cells after 72 hrs by XTT assay. The assay is classed as functional, cell-based. To be noted: Huh-7, 72 h. In outline: as §2
Assay [8] concerns MRC5. The assay is described as follows: Antiproliferative activity against human MRC5 cells after 72 hrs by XTT assay. It is filed as cell-based. To be noted: MRC5, 72 h. The method in brief: as §2
The subject of assay [9] is MRC5. The assay can be described thus: Selectivity index, ratio of IC50 for human MRC5 cells to IC50 for human PC3 cells. The assay is classed as functional.
Assay [10] concerns the target T1, DNA topoisomerase 1 (Homo sapiens) (UniProt P11387).
T1 sequence (whole entry): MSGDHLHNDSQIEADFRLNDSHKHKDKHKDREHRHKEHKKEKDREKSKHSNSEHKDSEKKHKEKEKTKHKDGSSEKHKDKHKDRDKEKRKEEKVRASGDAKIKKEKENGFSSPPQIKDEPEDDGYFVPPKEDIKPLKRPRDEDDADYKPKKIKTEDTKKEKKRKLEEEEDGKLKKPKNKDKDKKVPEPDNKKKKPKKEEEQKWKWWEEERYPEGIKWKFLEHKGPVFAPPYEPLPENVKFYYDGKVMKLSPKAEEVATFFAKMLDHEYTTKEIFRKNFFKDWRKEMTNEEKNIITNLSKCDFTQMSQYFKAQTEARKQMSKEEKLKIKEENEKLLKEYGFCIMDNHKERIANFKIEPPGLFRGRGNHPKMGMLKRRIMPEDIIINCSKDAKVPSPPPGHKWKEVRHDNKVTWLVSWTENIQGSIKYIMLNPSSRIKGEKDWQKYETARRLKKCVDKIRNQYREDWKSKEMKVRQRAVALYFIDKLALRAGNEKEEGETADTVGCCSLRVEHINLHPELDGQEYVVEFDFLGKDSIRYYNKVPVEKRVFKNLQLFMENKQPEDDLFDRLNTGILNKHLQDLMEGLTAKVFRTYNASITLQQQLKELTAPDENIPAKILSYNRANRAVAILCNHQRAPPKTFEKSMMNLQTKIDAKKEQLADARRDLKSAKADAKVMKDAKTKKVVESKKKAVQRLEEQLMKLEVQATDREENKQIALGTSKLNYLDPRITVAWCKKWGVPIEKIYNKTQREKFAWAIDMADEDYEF
The assay can be described thus: Inhibition of human DNA topoisomerase 1-mediated relaxation of supercoiled pBR322 DNA at 10 uM after 30 mins by ethidium bromide staining based agarose gel electrophoresis. In outline:
(§3)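 Human topo I or topo II (2 units) was reacted with 0.2 μg supercoiled pBR322 in 20 μl Tris-HCl pH 7.5 containing KCl, DTT, EDTA, MgCl2 and BSA, with DMSO held at 0.5%, for 30 min at 37°C. The reaction was stopped with SDS. Samples were run on 1% agarose in Tris-acetate/EDTA at 1.5 V/cm for 2-3 h and stained with ethidium bromide. Relaxation was quantified by densitometry of the supercoiled band area.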

Assay [11] deals with DNA topoisomerase 2-alpha (Homo sapiens) (UniProt P11388). The assay is described as follows: Inhibition of human DNA topoisomerase 2-mediated relaxation of supercoiled pBR322 DNA at 100 uM after 30 mins by ethidium bromide staining based agarose gel electrophoresis. In outline:
as §3

For assay [12] the target is unchanged. The assay is described as follows: Inhibition of human DNA topoisomerase 2-mediated relaxation of supercoiled pBR322 DNA at 10 uM after 30 mins by ethidium bromide staining based agarose gel electrophoresis. In outline:
as §3

Assay [13] is described as follows: Cell cycle arrest in human HuH7 cells assessed as accumulation at sub G1 phase at 10 uM for 24 hrs by propidium iodide staining based flow cytometry (reference value: 1.3 +/- 0.7%). The assay is classed as functional. To be noted: Huh-7.
Assay [14] in a line: Cell cycle arrest in human HuH7 cells assessed as accumulation at G1 phase at 1 uM for 24 hrs by propidium iodide staining based flow cytometry (reference value: 62.1 +/- 1.4%). The assay is classed as functional. To be noted: Huh-7.
Assay [15] in a line: Cell cycle arrest in human HuH7 cells assessed as accumulation at G1 phase at 5 uM for 24 hrs by propidium iodide staining based flow cytometry (reference value: 62.1 +/- 1.4%). The note with it: Huh-7. The assay is classed as functional.
Assay [16] can be described thus: Cell cycle arrest in human HuH7 cells assessed as accumulation at G1 phase at 10 uM for 24 hrs by propidium iodide staining based flow cytometry (reference value: 62.1 +/- 1.4%). The assay is classed as functional. To be noted: Huh-7.
Assay [17] is described as follows: Cell cycle arrest in human HuH7 cells assessed as accumulation at S phase at 5 uM for 24 hrs by propidium iodide staining based flow cytometry (reference value: 11.4 +/- 2.4%). It is filed as functional. To be noted: Huh-7.
Assay [18] in a line: Cell cycle arrest in human HuH7 cells assessed as accumulation at G2/M phase at 5 uM for 24 hrs by propidium iodide staining based flow cytometry (reference value: 25.2 +/- 3.5%). It is filed as functional. The note with it: Huh-7.
The nature of assay [19]: Downregulation of cyclin A expression in human HuH7 cells at 1 to 10 uM after 24 hrs by immunoblot analysis. It is filed as functional, cell-based. To be noted: Huh-7. In outline: as §1
Assay [20] can be described thus: Downregulation of cyclin B1 expression in human HuH7 cells at 1 to 10 uM after 24 hrs by immunoblot analysis. It is filed as functional, cell-based. To be noted: Huh-7. The method in brief: as §1
Assay [21] is described as follows: Downregulation of cyclin D1 expression in human HuH7 cells at 1 to 10 uM after 24 hrs by immunoblot analysis. The assay is classed as functional, cell-based. To be noted: Huh-7. In outline:
as §1

Assay [22] in a line: Induction of apoptosis in human HuH7 cells assessed as upregulation of activated caspase 7 at 1 to 10 uM after 24 hrs by Western blot analysis. The assay is classed as functional, cell-based. To be noted: Huh-7. The method in brief: as §1

Chain of DNA topoisomerase 2-alpha (Homo sapiens) (P11388 whole entry): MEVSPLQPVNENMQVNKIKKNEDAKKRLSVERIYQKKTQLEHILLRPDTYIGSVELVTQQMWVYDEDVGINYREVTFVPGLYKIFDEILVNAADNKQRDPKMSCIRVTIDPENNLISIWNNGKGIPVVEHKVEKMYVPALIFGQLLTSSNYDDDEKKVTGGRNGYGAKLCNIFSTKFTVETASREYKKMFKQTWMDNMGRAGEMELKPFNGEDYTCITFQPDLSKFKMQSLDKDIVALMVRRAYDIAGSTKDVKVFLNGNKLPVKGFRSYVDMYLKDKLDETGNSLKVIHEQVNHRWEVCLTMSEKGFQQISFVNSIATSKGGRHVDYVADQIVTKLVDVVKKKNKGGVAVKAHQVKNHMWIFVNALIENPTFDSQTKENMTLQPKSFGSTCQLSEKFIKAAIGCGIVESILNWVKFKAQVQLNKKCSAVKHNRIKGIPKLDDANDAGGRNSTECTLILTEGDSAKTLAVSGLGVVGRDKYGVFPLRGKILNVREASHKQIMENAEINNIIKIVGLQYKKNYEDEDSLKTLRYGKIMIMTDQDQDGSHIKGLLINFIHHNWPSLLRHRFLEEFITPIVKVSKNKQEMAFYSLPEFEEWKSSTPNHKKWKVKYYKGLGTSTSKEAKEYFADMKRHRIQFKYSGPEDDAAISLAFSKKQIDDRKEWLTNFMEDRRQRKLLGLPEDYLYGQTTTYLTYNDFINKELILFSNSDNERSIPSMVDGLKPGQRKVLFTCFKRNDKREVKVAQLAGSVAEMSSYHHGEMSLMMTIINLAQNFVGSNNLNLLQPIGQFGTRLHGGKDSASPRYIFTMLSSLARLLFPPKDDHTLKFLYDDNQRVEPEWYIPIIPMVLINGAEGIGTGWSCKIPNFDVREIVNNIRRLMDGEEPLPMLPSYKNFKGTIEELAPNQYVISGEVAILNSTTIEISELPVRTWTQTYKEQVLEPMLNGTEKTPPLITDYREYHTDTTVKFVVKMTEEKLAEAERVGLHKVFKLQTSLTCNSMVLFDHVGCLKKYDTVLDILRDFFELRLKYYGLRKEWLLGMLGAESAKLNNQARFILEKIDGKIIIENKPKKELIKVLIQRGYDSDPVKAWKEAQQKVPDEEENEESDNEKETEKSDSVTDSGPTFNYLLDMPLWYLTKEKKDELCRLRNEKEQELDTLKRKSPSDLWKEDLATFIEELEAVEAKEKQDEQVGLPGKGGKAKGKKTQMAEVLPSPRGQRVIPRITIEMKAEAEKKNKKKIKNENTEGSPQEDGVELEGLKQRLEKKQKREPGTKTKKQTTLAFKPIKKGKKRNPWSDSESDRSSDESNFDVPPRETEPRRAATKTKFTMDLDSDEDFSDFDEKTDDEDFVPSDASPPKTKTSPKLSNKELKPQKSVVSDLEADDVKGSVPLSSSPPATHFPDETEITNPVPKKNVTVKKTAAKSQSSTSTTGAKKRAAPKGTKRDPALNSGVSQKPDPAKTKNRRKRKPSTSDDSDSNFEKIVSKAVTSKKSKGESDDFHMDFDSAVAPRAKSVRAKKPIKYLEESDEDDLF
Chain of RAC-beta serine/threonine-protein kinase (Homo sapiens) (P31751 whole entry): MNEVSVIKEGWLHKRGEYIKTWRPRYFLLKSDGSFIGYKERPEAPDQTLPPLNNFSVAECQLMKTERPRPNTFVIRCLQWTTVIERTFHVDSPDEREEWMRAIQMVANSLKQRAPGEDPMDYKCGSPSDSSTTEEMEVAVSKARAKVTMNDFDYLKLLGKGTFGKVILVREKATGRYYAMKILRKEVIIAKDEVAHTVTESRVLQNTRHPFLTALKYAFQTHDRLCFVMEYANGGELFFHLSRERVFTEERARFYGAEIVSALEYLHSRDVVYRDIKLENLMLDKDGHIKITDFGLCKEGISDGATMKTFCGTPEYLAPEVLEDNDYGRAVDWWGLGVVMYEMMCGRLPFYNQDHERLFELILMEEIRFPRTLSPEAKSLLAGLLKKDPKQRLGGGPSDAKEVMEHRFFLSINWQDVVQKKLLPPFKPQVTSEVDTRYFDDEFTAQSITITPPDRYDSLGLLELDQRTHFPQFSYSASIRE

Regarding `CN(C)CCCNC(=O)c1cccc2nc3c(nc12)-c1ccccc1/C3=N\OCCCN(C)C.Cl`, the Activity result is “Dose-dependent effect” in [1]; 23.4% in [13]; 55.3% in assay [14]; 35.1% in [15]; 30.4% in assay [16]; 30.5% in assay [17]. For the same compound, the figures for the Activity in assay [18] and in assay [22] were 22.9% and “Dose-dependent effect”, respectively. Besides, the inhibition result in assay [2], in assay [3] and in [10] was “Active” throughout. The inhibition entry in assay [4] was “Dose-dependent effect”. The IC50 (commonly the concentration that gives 50% inhibition) in assay [5] was 870 nM; in assay [6], 820 nM; in [7], 640 nM; in assay [8], 31500 nM. In addition, the “Ratio IC50” value in assay [9] turned out to be 38.43. The “inhibition call (active/not active)” value in assay [11] was “Active”. Also, the “topoisomerase 2 inhibition (active/not active)” value in assay [12] is “Active”. The result in assay [19], in assay [20] and in assay [21] was Active.
